# ChEMBL document CHEMBL2034832, “12-N-Methylated 5,6-dihydrobenzo[c]acridine derivatives: a new class of highly selective ligands for c-myc G-quadruplex DNA” (Eur J Med Chem, 2012)
# Activity calls are given as the source filed them. No cut-off for these calls is given here.
# System: Nucleic Acid
# Assay: Binding affinity to duplex DNA F10T assessed as change in melting temperature at 2 uM by FRET-melting assay
# Type: nucleic-acid assay
# In short: (§1)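 FRET melting of 0.2 μM dual-labelled oligo (FPu18T, FAM/TAMRA c-myc G-quadruplex; or F10T, HEG-linked hairpin duplex) in 10 mM Tris-HCl pH 7.2, 0.2 mM KCl, with or without 2 μM ligand. Excitation 470 nm, emission 530 nm, read every 1 °C from 37–99 °C after 30 s hold. ΔTm = Tm(DNA+ligand) − Tm(DNA); mean ± SD of at least three runs.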
row,SMILES,ΔTm [°C]
1,CCN(CC)CCCOc1c(OC)ccc2c1cc1c([n+]2C)-c2cc3c(cc2CC1)OCO3,1.2
2,CCN(CC)CCCOc1c(OC)ccc2nc3c(cc12)CCc1cc2c(cc1-3)OCO2,1
3,CCN(CC)CCOc1c(OC)ccc2nc3c(cc12)CCc1cc2c(cc1-3)OCO2,1.6

# Continued, values first:
row,ΔTm [°C],SMILES
1,0.5,COc1ccc2c(cc3c([n+]2C)-c2cc4c(cc2CC3)OCO4)c1OCCCN1CCCCC1
2,0.4,CCN(CC)CCCOc1c(OC)ccc2nc3c(cc12)CCc1cc(OC)c(OC)cc1-3
3,1.4,COc1cc2c(cc1OC)-c1c(cc3c(OCCCN4CCCC4)c(OC)ccc3[n+]1C)CC2

# Target: Nucleic Acid
# Assay: Binding affinity to immobilised c-myc quadruplex DNA G4 by SPR assay
# Type: nucleic-acid assay
# In short: (§2)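 SPR: biotinylated DNA captured (~1000 RU) on GLH chip, blank reference cell. Running buffer 50 mM Tris-HCl pH 7.2, 100 mM KCl. Ligand at 0.3125–10 μM injected at 100 μL/min, 400 s association and 400 s dissociation, 25 °C; NaOH regeneration. KD by equilibrium analysis; mean ± SD of at least two runs.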
row,SMILES,Kd [µM]
1,CCN(CC)CCCOc1c(OC)ccc2c1cc1c([n+]2C)-c2cc3c(cc2CC1)OCO3,0.6
2,CCN(CC)CCCOc1c(OC)ccc2nc3c(cc12)CCc1cc2c(cc1-3)OCO2,3
3,CCN(CC)CCOc1c(OC)ccc2nc3c(cc12)CCc1cc2c(cc1-3)OCO2,2.6

# Now from value to compound:
row,Kd [µM],SMILES
1,0.6,COc1ccc2c(cc3c([n+]2C)-c2cc4c(cc2CC3)OCO4)c1OCCCN1CCCCC1
2,4.4,CCN(CC)CCCOc1c(OC)ccc2nc3c(cc12)CCc1cc(OC)c(OC)cc1-3
3,0.6,COc1cc2c(cc1OC)-c1c(cc3c(OCCCN4CCCC4)c(OC)ccc3[n+]1C)CC2

# System: Nucleic Acid
# Assay: Binding affinity to c-myc quadruplex DNA FPu18T assessed as change in melting temperature at 2 uM by FRET-melting assay in the presence of excess of ds26 duplex DNA
# Type: nucleic-acid assay
# In short: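 Competition FRET melting: 0.2 μM FPu18T with 2 μM ligand in 10 mM Tris-HCl pH 7.2, 0.2 mM KCl, plus varying amounts of unlabelled self-complementary ds26 duplex as competitor. Fluorescence at 470/530 nm recorded per 1 °C step over 37–99 °C.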
row,SMILES,Activity
1,CCN(CC)CCCOc1c(OC)ccc2c1cc1c([n+]2C)-c2cc3c(cc2CC1)OCO3,Active
2,CCN(CC)CCCOc1c(OC)ccc2nc3c(cc12)CCc1cc2c(cc1-3)OCO2,Active
3,CCN(CC)CCOc1c(OC)ccc2nc3c(cc12)CCc1cc2c(cc1-3)OCO2,Active

# Now from value to compound:
row,Activity,SMILES
1,Active,COc1ccc2c(cc3c([n+]2C)-c2cc4c(cc2CC3)OCO4)c1OCCCN1CCCCC1
2,Active,CCN(CC)CCCOc1c(OC)ccc2nc3c(cc12)CCc1cc(OC)c(OC)cc1-3
3,Active,COc1cc2c(cc1OC)-c1c(cc3c(OCCCN4CCCC4)c(OC)ccc3[n+]1C)CC2

# System: Nucleic Acid
# Assay: Binding affinity to c-myc quadruplex DNA Pu27 assessed as conformational change up to 10 uM by circular dichroism in the absence of 100 mM K+
# Type: nucleic-acid assay
# In short: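 K+-free CD: 1 μM Pu27 in 10 mM Tris-HCl pH 7.2 with ligand at 0, 3, 5 or 10 μM, co-annealed (95 °C 5 min, slow cool, 4 °C overnight). Spectra recorded at 25 °C over 230–430 nm, 1 cm cell, two scans averaged, buffer baseline subtracted.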
row,SMILES,Activity
1,CCN(CC)CCCOc1c(OC)ccc2c1cc1c([n+]2C)-c2cc3c(cc2CC1)OCO3,Active
2,CCN(CC)CCCOc1c(OC)ccc2nc3c(cc12)CCc1cc2c(cc1-3)OCO2,Active
3,CCN(CC)CCOc1c(OC)ccc2nc3c(cc12)CCc1cc2c(cc1-3)OCO2,Active

# Other lines, results leading:
row,Activity,SMILES
1,Active,COc1ccc2c(cc3c([n+]2C)-c2cc4c(cc2CC3)OCO4)c1OCCCN1CCCCC1
2,Active,CCN(CC)CCCOc1c(OC)ccc2nc3c(cc12)CCc1cc(OC)c(OC)cc1-3
3,Active,COc1cc2c(cc1OC)-c1c(cc3c(OCCCN4CCCC4)c(OC)ccc3[n+]1C)CC2

# System: Nucleic Acid
# Assay: Binding affinity to immobilised duplex DNA up to 10 uM by SPR assay
# Type: nucleic-acid assay
# In short: as §2
row,SMILES,Activity
1,CCN(CC)CCCOc1c(OC)ccc2c1cc1c([n+]2C)-c2cc3c(cc2CC1)OCO3,inactive
2,CCN(CC)CCCOc1c(OC)ccc2nc3c(cc12)CCc1cc2c(cc1-3)OCO2,inactive
3,CCN(CC)CCOc1c(OC)ccc2nc3c(cc12)CCc1cc2c(cc1-3)OCO2,inactive

# Other lines, results leading:
row,Activity,SMILES
1,inactive,COc1ccc2c(cc3c([n+]2C)-c2cc4c(cc2CC3)OCO4)c1OCCCN1CCCCC1
2,inactive,CCN(CC)CCCOc1c(OC)ccc2nc3c(cc12)CCc1cc(OC)c(OC)cc1-3
3,inactive,COc1cc2c(cc1OC)-c1c(cc3c(OCCCN4CCCC4)c(OC)ccc3[n+]1C)CC2

# System: Nucleic Acid
# Assay: Binding affinity to c-myc quadruplex DNA Pu27 assessed as conformational change up to 10 uM by circular dichroism in the presence of 100 mM K+
# Type: nucleic-acid assay
# In short: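 CD titration of 1 μM Pu27, annealed (95 °C 5 min, slow cool, 4 °C overnight) in 10 mM Tris-HCl pH 7.2, 100 mM KCl. Ligand added stepwise (0.5–10 eq.) at 25 °C, ≥10 min equilibration per addition. Spectra 230–430 nm, 1 cm cell, average of two scans, buffer baseline subtracted.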
row,SMILES,Activity
1,CCN(CC)CCCOc1c(OC)ccc2c1cc1c([n+]2C)-c2cc3c(cc2CC1)OCO3,Active
2,CCN(CC)CCCOc1c(OC)ccc2nc3c(cc12)CCc1cc2c(cc1-3)OCO2,Active
3,CCN(CC)CCOc1c(OC)ccc2nc3c(cc12)CCc1cc2c(cc1-3)OCO2,Active

# Other lines, results leading:
row,Activity,SMILES
1,Active,COc1ccc2c(cc3c([n+]2C)-c2cc4c(cc2CC3)OCO4)c1OCCCN1CCCCC1
2,Active,CCN(CC)CCCOc1c(OC)ccc2nc3c(cc12)CCc1cc(OC)c(OC)cc1-3
3,Active,COc1cc2c(cc1OC)-c1c(cc3c(OCCCN4CCCC4)c(OC)ccc3[n+]1C)CC2

# Target: Nucleic Acid
# Assay: Binding affinity to c-myc quadruplex DNA Pu27 assessed as inhibition of c-myc amplification by PCR-stop assay
# Type: nucleic-acid assay
# In short: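 Pu27 template with partly complementary primer, 10 μM each, […], 2.5 U Taq and ligand at 1, 5, 10 or 25 μM (one series 50 μM). Cycling: 94 °C 2 min, then 30 × (94 °C, 58 °C, 72 °C, 30 s each). Products run on 16% native PAGE, GelRed stain; IC50 for 50% loss of amplification.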
row,SMILES,IC50 [µM]
1,CCN(CC)CCCOc1c(OC)ccc2c1cc1c([n+]2C)-c2cc3c(cc2CC1)OCO3,7.5
2,CCN(CC)CCCOc1c(OC)ccc2nc3c(cc12)CCc1cc2c(cc1-3)OCO2,> 50
3,CCN(CC)CCOc1c(OC)ccc2nc3c(cc12)CCc1cc2c(cc1-3)OCO2,> 50

# The next lines start with the values.
row,IC50 [µM],SMILES
1,5.4,COc1ccc2c(cc3c([n+]2C)-c2cc4c(cc2CC3)OCO4)c1OCCCN1CCCCC1
2,> 50,CCN(CC)CCCOc1c(OC)ccc2nc3c(cc12)CCc1cc(OC)c(OC)cc1-3
3,4.7,COc1cc2c(cc1OC)-c1c(cc3c(OCCCN4CCCC4)c(OC)ccc3[n+]1C)CC2

# System: Nucleic Acid
# Assay: Binding affinity to c-myc quadruplex DNA FPu18T assessed as change in melting temperature at 2 uM by FRET-melting assay
# Type: nucleic-acid assay
# In short: as §1
row,SMILES,ΔTm [°C]
1,CCN(CC)CCCOc1c(OC)ccc2c1cc1c([n+]2C)-c2cc3c(cc2CC1)OCO3,21.8
2,CCN(CC)CCCOc1c(OC)ccc2nc3c(cc12)CCc1cc2c(cc1-3)OCO2,6.2
3,CCN(CC)CCOc1c(OC)ccc2nc3c(cc12)CCc1cc2c(cc1-3)OCO2,6.3

# Results, then the compound that gave them:
row,ΔTm [°C],SMILES
1,21.4,COc1ccc2c(cc3c([n+]2C)-c2cc4c(cc2CC3)OCO4)c1OCCCN1CCCCC1
2,11.2,CCN(CC)CCCOc1c(OC)ccc2nc3c(cc12)CCc1cc(OC)c(OC)cc1-3
3,25.4,COc1cc2c(cc1OC)-c1c(cc3c(OCCCN4CCCC4)c(OC)ccc3[n+]1C)CC2
